{"data": "Measured values gathered from unrelated publications", "target": "RAC-gamma serine/threonine-protein kinase (AKT3, Homo sapiens, UniProt Q9Y243)", "note": "Lines come from different studies, so protocols differ."}
{"SMILES": "COc1cc(Nc2c(C#N)cnc3cc(OCCCN4CCN(C)CC4)c(OC)cc23)c(Cl)cc1Cl", "test": "cell-free assay", "setting": "0.5 µM", "quantity": "remaining signal", "value": "90.7%"}
{"SMILES": "CCN(CC)c1ccc(C2=NNC(=O)CC2C)cc1[N+](=O)[O-] (centres unmarked)", "test": "enzyme activity, inhibitor", "setting": "10 µM", "quantity": "remaining activity", "value": "91%"}
{"SMILES": "CN(C)CC#Cc1ccc(OCCCc2sc(N3CCc4cccc(C(=O)Nc5nc6ccccc6s5)c4C3)nc2C(=O)O)c(F)c1", "test": "cell-free assay, competition with immobilised ligand", "setting": "1 µM", "quantity": "remaining binding", "value": "100%"}
{"SMILES": "CCC1(CC)NC(=O)c2c(c3ccc(Cl)c(Cl)c3n2C)C1C#N (centres unmarked)", "test": "thermal stability, DSF", "setting": "10 µM", "quantity": "ΔTm", "value": "0.1 °C"}
{"SMILES": "CSc1cccnc1N1CCN(Cc2nc3ccccc3[nH]2)CC1", "test": "cell-free assay, competition with immobilised ligand", "setting": "1 µM", "quantity": "remaining binding", "value": "92%"}
{"SMILES": "Cn1c2c(Cl)c(Cl)ccc2c2cc[nH]c(=O)c21", "test": "thermal stability, DSF", "setting": "10 µM", "quantity": "ΔTm", "value": "0 °C"}
{"SMILES": "O=C(Nc1cnn(-c2csc(C(=O)NC3COC3)c2)c1)Nc1c(F)cccc1Cl", "test": "enzyme activity, inhibitor", "setting": "5 µM", "quantity": "remaining activity", "value": "97.6%"}
{"SMILES": "CNC(=O)c1cc(Oc2ccc(NC(=O)Nc3ccc(Cl)c(C(F)(F)F)c3)cc2)ccn1", "test": "enzyme activity, inhibitor", "setting": "0.3 µM", "quantity": "inhibition", "value": "-4%"}
{"SMILES": "CCCOc1ccc(OC)c(F)c1C(=O)c1ccc(C(=O)N[C@@H]2CNC[C@H]2NC(=O)c2ccc3[nH]ncc3c2)cc1", "test": "enzyme activity, inhibitor", "setting": "0.5 µM", "quantity": "remaining activity", "value": "44%"}
{"SMILES": "Cn1c2c(Cl)c(Cl)ccc2c2cn[nH]c(=O)c21", "test": "thermal stability, DSF", "setting": "10 µM", "quantity": "ΔTm", "value": "0.1 °C"}
{"SMILES": "COc1cc2ncnc(Nc3ccc(Oc4ccccc4)c(C)c3C)c2cc1OC", "test": "enzyme activity, inhibitor", "setting": "1 µM", "quantity": "inhibition", "value": "1%"}
{"SMILES": "Cn1nc(C(F)(F)F)cc1-c1cnc(N2CCc3cc(S(=O)(=O)Nc4c(F)cc(Cl)cc4F)cc(N4CCCC4=O)c32)nc1", "test": "cell-free assay, competition with immobilised ligand", "setting": "1 µM", "quantity": "remaining binding", "value": "84%"}
{"SMILES": "CCN(CC)CCNC(=O)c1c(C)[nH]c(/C=C2\\C(=O)Nc3ccc(F)cc32)c1C", "test": "cell-free assay", "setting": "0.5 µM", "quantity": "remaining signal", "value": "71.7%"}
{"SMILES": "CS(=O)(=O)N1CCCC(NC(=O)[C@H](CCC2CCCCC2)NC(=O)c2ccc(CNC(=O)c3cnc4ccccn34)cc2)C1 (some centres unmarked)", "test": "cell-free assay, competition with immobilised ligand", "setting": "0.1 µM", "quantity": "remaining binding", "value": "100%"}
{"SMILES": "CC1(C)NC(=O)c2[nH]c3c(Cl)c(Cl)ccc3c2C1C#N (centres unmarked)", "test": "thermal stability, DSF", "setting": "10 µM", "quantity": "ΔTm", "value": "0 °C"}
{"SMILES": "Cc1c(NC(=O)c2cc(C(N)=O)nc3cc(F)ccc23)c(C(F)(F)F)nn1Cc1ccc(C#N)cc1", "test": "cell-free assay, competition with immobilised ligand", "setting": "1 µM", "quantity": "remaining binding", "value": "81%"}
{"SMILES": "COc1cc(F)ccc1-c1ncnc(Nc2cccc(C[S@](C)(=N)=O)c2)n1", "test": "enzyme activity, inhibitor", "setting": "10 µM", "quantity": "activity vs control", "value": "100%"}
